Results pooled from the literature.
Protocols differ between the studies behind these lines.
Route: oral

`CC(C)(O)c1ccccc1-c1ccc2[nH]c(/C=C/c3ccc(C(F)(F)F)cc3)nc2c1` gave a Tmax of 3 h (male human; plasma; 120 mg; single dose, fasted).
With `CC(C)(Sc1ccncc1-c1ccc(C#N)c2ccccc12)C(=O)O` the Tmax was 1.25 h (male human; plasma; 5 mg; single dose, fed, healthy volunteers).
`COc1cc(N2CCC(N3CCN(C)CC3)CC2)ccc1Nc1ncnc(Nc2ccccc2S(=O)(=O)C(C)C)n1` has a Tmax of 3.75 h (human; plasma; 325 mg; multiple doses, patients).
`CCc1nc2c(C)cc(N3CCN(CC(=O)N4CC(O)C4)CC3)cn2c1N(C)c1nc(-c2ccc(F)cc2)c(C#N)s1` has a Tmax of 1.8 h (human; plasma; 600 mg; single dose, fasted, healthy volunteers).
The Tmax of `NS(=O)(=O)NCCNc1nonc1C(=NO)Nc1ccc(F)c(Br)c1` is reported as 3 h (human; plasma; 700 mg; multiple doses, twice daily, steady state, patients).
`COc1ccc([C@@H]2CN(C(=O)[C@@H](O)CO)C[C@@]2(C)[C@@H](C)O)cc1OC1CN(c2ccc(C)cn2)C1` has a Tmax of 1.5 h (human; plasma; 5 mg; single dose, healthy volunteers).
The Tmax of `C[C@@H](Nc1cc(F)cc(F)c1)c1cc(C(=O)N(C)C)cc2c(=O)cc(N3CCOCC3)oc12` is reported as 2 h (human; plasma; 30 mg; single dose, patients).
`C=CC(=O)N(C)CCOc1c(N)ncnc1-c1cc(F)cc(NC(=O)c2ccc(C3CC3)cc2F)c1C` has a Tmax of 1.25 h (human; blood; 200 mg; single dose, healthy volunteers).
The Tmax of `CC(C)n1cc(C#N)c2cc(-n3cc(C(=O)O)cn3)ccc21` is reported as 2.3 h (human; plasma; 25 mg; single dose, fasted, healthy volunteers).
`Cn1cc(-c2ccc(S(=O)(=O)[C@@H]3C[C@@H](C(=O)NC4(C#N)CC4)N(C(=O)C4(C(F)(F)F)CC4)C3)c(C(F)(F)F)c2)cn1` gave a Tmax of 3.5 h (human; plasma; 600 mg; single dose, fasted, healthy volunteers).
